Experimental data taken from ChEMBL document CHEMBL4396897, “Potent 5-Cyano-6-phenyl-pyrimidin-Based Derivatives Targeting DCN1-UBE2M Interaction” (J Med Chem, 2019).
Calls of active or inactive are those of the source. The calls are words filed in the database; no cut-off is given here.

Key:
A549 [1] = assay: Induction of apoptosis in human A549 cells assessed as necrotic cells at 10 uM after 48 hrs by Annexin V-FITC/propidium iodide staining based flow cytometry (reference value: 0.88%); type: functional
A549 [2] = assay: Antiproliferative activity against human A549 by MTT assay; type: functional, cell-based; settings: TDE = time-dependent effect
TE-1 = assay: Antiproliferative activity against human TE1 after 72 hrs by MTT assay; type: functional, cell-based
In short: (§1)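 MTT viability assay: cells seeded at 2~5×10^3 per well, exposed to serial dilutions of compound for 72h, then MTT (5 mg/mL in PBS) added for 4h at 37°C. Formazan dissolved in DMSO and read at 490nm. IC50 reported as mean ± SD of three independent experiments.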

PC-9 [3] = assay: Induction of apoptosis in human PC9 cells assessed as late apoptotic cells at 2.5 uM after 48 hrs by Annexin V-FITC/propidium iodide staining based flow cytometry (reference value: 1.57%); type: functional
GES1 = assay: Antiproliferative activity against human GES-1 after 72 hrs by MTT assay; type: cell-based; settings: ges1, 72 h; in short: as §1
NCI-H1975 [4] = assay: Induction of apoptosis in human NCI-NCI-H1975 cells after 48 hrs by Annexin V-FITC/propidium iodide staining based flow cytometry; type: functional, cell-based
NCI-H1975 [5] = assay: Induction of apoptosis in human NCI-NCI-H1975 cells assessed as early apoptotic cells at 10 uM after 48 hrs by Annexin V-FITC/propidium iodide staining based flow cytometry (reference value: 2.47%); type: functional
KYSE-140 = assay: Antiproliferative activity against human KYSE-140 after 72 hrs by MTT assay; type: functional, cell-based; in short: as §1
NCI-H1975 [6] = assay: Induction of apoptosis in human NCI-NCI-H1975 cells assessed as late apoptotic cells at 2.5 uM after 48 hrs by Annexin V-FITC/propidium iodide staining based flow cytometry (reference value: 0.46%); type: functional
NCI-H1975 [7] = assay: Inhibition of colony formation in human […] cells after 7 days by crystal violet staining based microscopic analysis; type: functional, cell-based
In short: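 H1975, PC9 and A549 cells seeded at 1×10^3 cells per well and cultured overnight, then given fresh medium with compound at 0, 0.625, 1.25, 2.5, 5 or 10μM for 7 days. Cells fixed, stained with 0.1% crystal violet and imaged by microscopy; dye then dissolved and read on a plate reader. Three experiments; means ± SD.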

PC-9 [8] = assay: Induction of apoptosis in human PC9 cells assessed as early apoptotic cells at 2.5 uM after 48 hrs by Annexin V-FITC/propidium iodide staining based flow cytometry (reference value: 1.36%); type: functional
In short: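 PC9 cells seeded in 6-well plates (1~2×10^6 cells/mL), incubated overnight, then exposed to 0, 2.5, 5 or 10µM compound for 48h. Harvested cells stained with Annexin-V-FITC/PI for 30 min and analysed by flow cytometry. Three individual experiments; means ± SD.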

L02 = assay: Antiproliferative activity against human L02 after 72 hrs by MTT assay; type: cell-based; settings: l02, 72 h; in short: as §1
DCN1-like protein 2 = DCN1-like protein 2 (Homo sapiens, UniProt Q6PH85); assay: Binding affinity to N-terminal GST tagged recombinant DCN2 (unknown origin) (62 to 259 residues) expressed in Escherichia coli BL21(DE3) assessed as reduction in DCN1-FAM-labelled N-terminal acetylated UBE2M (1 to 21 residues) protein-protein interaction after 30 mins by HTRF assay
Sequence of DCN1-like protein 2 (Q6PH85 whole entry, the tested form may be a part): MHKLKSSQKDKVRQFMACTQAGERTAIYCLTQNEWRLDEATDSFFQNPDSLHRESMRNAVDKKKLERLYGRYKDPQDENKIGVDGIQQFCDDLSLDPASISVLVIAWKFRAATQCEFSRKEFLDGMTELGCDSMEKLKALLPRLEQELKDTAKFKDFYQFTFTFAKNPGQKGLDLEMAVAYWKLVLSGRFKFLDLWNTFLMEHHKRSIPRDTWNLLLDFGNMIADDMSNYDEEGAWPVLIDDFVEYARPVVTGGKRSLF
In short: (§2)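 HTRF competition: 5nM GST-tagged DCN (1-5) and 5nM AcUBE2M1-21-biotin peptide, with streptavidin-XL665 and anti-GST cryptate, in 100mM phosphate buffer pH 6.5 with 0.02% Tween-20. Cocktail pre-incubated 30min at room temperature, compound added, then 30min more. Excitation 320nm, emission 615/665nm. Ki from three independent repeats, mean ± SD.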

DCN1-like protein 4 = target: T1, DCN1-like protein 4 (Homo sapiens, UniProt Q92564); assay: Binding affinity to N-terminal GST tagged recombinant DCN4 (unknown origin) (102 to 292 residues) expressed in Escherichia coli BL21(DE3) assessed as reduction in DCN1/FAM-labelled N-terminal acetylated UBE2M (1 to 21 residues) protein-protein interaction after 30 mins by HTRF assay; in short: as §2
T1 sequence (Q92564 whole entry): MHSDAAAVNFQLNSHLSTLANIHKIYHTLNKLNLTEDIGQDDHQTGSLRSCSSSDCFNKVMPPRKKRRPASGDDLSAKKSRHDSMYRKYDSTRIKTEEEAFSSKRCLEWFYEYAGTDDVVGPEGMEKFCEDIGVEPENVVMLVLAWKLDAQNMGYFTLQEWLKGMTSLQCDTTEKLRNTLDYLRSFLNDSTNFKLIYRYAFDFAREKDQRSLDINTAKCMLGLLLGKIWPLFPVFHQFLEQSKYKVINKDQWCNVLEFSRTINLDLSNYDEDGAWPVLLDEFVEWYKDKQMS

DCN1-like protein 3 = target: T2, DCN1-like protein 3 (Homo sapiens, UniProt Q8IWE4); assay: Binding affinity to N-terminal GST tagged recombinant DCN3 (unknown origin) (86 to 304 residues) expressed in Escherichia coli BL21(DE3) assessed as reduction in DCN1/FAM-labelled N-terminal acetylated UBE2M (1 to 21 residues) protein-protein interaction after 30 mins by HTRF assay; in short: as §2
T2 sequence (Q8IWE4 whole entry): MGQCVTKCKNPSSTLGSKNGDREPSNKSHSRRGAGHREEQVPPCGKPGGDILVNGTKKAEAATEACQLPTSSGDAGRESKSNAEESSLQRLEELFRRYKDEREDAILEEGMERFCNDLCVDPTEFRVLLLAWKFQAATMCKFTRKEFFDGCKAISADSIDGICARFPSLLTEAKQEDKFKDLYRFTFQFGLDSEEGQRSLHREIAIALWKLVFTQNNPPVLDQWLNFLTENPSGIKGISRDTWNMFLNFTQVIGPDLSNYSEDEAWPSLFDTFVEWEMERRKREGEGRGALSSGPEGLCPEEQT

DCN1-like protein 5 = target: T3, DCN1-like protein 5 (Homo sapiens, UniProt Q9BTE7); assay: Binding affinity to N-terminal GST tagged recombinant DCN5 (unknown origin) (47 to 237 residues) expressed in Escherichia coli BL21(DE3) assessed as reduction in DCN1/FAM-labelled N-terminal acetylated UBE2M (1 to 21 residues) protein-protein interaction after 30 mins by HTRF assay; in short: as §2
T3 sequence (Q9BTE7 whole entry): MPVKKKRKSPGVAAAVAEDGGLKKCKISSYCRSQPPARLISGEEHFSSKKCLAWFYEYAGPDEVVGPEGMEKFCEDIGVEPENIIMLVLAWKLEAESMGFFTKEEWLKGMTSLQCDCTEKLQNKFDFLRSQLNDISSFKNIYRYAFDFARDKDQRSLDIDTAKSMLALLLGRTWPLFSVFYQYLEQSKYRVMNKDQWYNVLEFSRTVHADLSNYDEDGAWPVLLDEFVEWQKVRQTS

NCI-H1975 [9] = assay: Effect on Cullin3 neddylation in human NCI-H1975 cells transfected with DCN1 siRNA3 by densitometric method; type: functional, cell-based
In short: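 H1975 or PC9 cells seeded in 6-well plates for 16-24h, transfected with DCN1 siRNA#3 by lipofection, with or without compound, and collected three days later. Western blot for Cullin3, DCN1, NRF2, HO-1 and NQO1, with densitometry normalized to GAPDH. Three individual experiments, means ± SD.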

Ki (DCN1-like protein 2): 66.2 nM
Ki (DCN1-like protein 4): 807 nM
Ki (DCN1-like protein 3): 592 nM
Ki (DCN1-like protein 5): 2140 nM
SMILES: C#CCSc1nc(Sc2nccs2)c(C#N)c(-c2ccc(C)cc2)n1
Activity (A549 [1]): 0.72%
Activity (A549 [2]): Tde
Activity (TE-1): Active
Activity (PC-9 [3]): 10.2%
Activity (GES1): Non-Toxic
Activity (NCI-H1975 [4]): Dose-dependent effect
Activity (NCI-H1975 [5]): 33.2%
Activity (KYSE-140): Active
Activity (NCI-H1975 [6]): 9.13%
inhibition (NCI-H1975 [7]): Dose-dependent effect
Activity (PC-9 [8]): 0.64%
Activity (L02): Non-Toxic
Activity (NCI-H1975 [9]): inactive
